Ends that are not written are not given here.
Key:
[1] = mice; cited from earlier work
MRGPRX2 (human MC) = conditions: cited from earlier work
MRGPRX2 = conditions: LL-37 as agonist; cited from earlier work
[2] = test system: MRGPRX2 (HTLA-MRGPRX2 cells); experiment: Tango assay; assay type: cell-based; conditions: resveratrol 100 μM, 5 min
Method in brief: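 HTLA cells (HEK-293T expressing β-arrestin2-TEV) stably transfected with MRGPRX2-Tango; single-cell clone, surface FLAG checked by flow. 50,000 cells/well on poly-L-lysine, triplicate, antibiotic-free medium, 6 h at 37°C; resveratrol 100 μM 5 min where used, then agonist 16 h at 37°C; Bright-Glo luminescence. Ca2+: Calcium 6 dye 2 h 37°C, 1 h room temperature, FLIPR read every 1 s for 5 min. Mean ± SEM, three experiments.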

[3] = test system: MRGPRX2 (RBL-2H3 cells stably expressing MRGPRX2); experiment: RBL-MRGPRX2 degranulation; assay type: cell-based
Method in brief: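 RBL-2H3 cells stably expressing MRGPRX2 were kept in 1 mg/mL G418. Cells were seeded at 5 × 10^4 per well and cultured overnight with or without pertussis toxin (100 ng/mL, 16 h), then washed twice into HEPES buffer with 0.1% BSA. Optional resveratrol was 100 μM for 5 min. Cells were stimulated with test compound for 30 min at 37°C, and β-hexosaminidase release was measured with 1 mM PNAG (1 h, 37°C) at A405 as percent of total.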

[4] = test system: MRGPRX2 (HTLA-MRGPRX2 cells); conditions: cited from earlier work
[5] = test system: IgE-mediated MC degranulation; conditions: cited from earlier work
[6] = test system: LAD2 cells (human MC line, endogenously expressing MRGPRX2); experiment: LAD2 degranulation; assay type: cell-based; conditions: resveratrol 100 μM, 5 min, 30 min
Method in brief: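 LAD2 cells were grown in StemPro-34 with rhSCF (100 ng/mL), washed, and seeded at 10^4 per well in HEPES buffer with 0.1% BSA. Where used, resveratrol pretreatment was 100 μM for 5 min, followed by stimulation with test compound for 30 min at 37°C. Supernatant or Triton X-100 lysate of unstimulated cells (total) was incubated with 1 mM PNAG for 1 h at 37°C, stopped with carbonate buffer, and read at A405. Result is percent β-hexosaminidase release; three experiments.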

[7] = test system: MRGPRX2 (RBL-MRGPRX2 cells); experiment: Ca2+ mobilization in RBL-MRGPRX2 cells; assay type: cell-based; conditions: PTx 100 ng/mL, 16 h, Indo-1, agonist compound 48/80 1 μg/mL, AG-30/5C 1 μM or Icatibant 20 μg/mL, representative traces
[8] = test system: MRGPRX2 (HTLA-MRGPRX2 cells); experiment: Ca2+ mobilization in HTLA-MRGPRX2 cells; assay type: cell-based; conditions: compound 48/80 30 μg/mL, AG-30/5C 10 μM, Icatibant 30 μg/mL; FLIPR-Tetra; representative traces
Method in brief: (§1)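 HTLA cells (HEK-293T stably expressing β-arrestin2-TEV) were stably transfected with the MRGPRX2-Tango or MRGPRX4-Tango plasmid, and a single-cell-derived clone was checked for receptor expression by anti-FLAG flow cytometry. Cells were plated at 10^4 per well on collagen and grown 24 h at 37°C, then loaded with Calcium 6 dye for 2 h at 37°C. After 1 h equilibration at room temperature, test compound was added and fluorescence imaged every 1 s for 5 min on FLIPR-Tetra.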

[9] = treatment of hereditary angioedema; cited from earlier work
[10] = test system: MRGPRX4 (HTLA-MRGPRX4 cells); experiment: Tango assay; assay type: cell-based; conditions: nateglinide 30 μM, 16 h, 37°C, three experiments
Method in brief: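 Tango line from HTLA cells (HEK-293T with β-arrestin2-TEV) stably transfected with MRGPRX4-Tango, single-cell cloned, surface FLAG confirmed by flow. Cells plated at 50,000/well on poly-L-lysine in triplicate, antibiotic-free medium, 6 h at 37°C, then agonist 16 h at 37°C; Bright-Glo luminescence. Ca2+ traces: Calcium 6 loading 2 h 37°C, 1 h room-temperature equilibration, FLIPR imaging every 1 s over 5 min.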

[11] = test system: MRGPRX4 (HTLA-MRGPRX4 cells); experiment: Ca2+ mobilization in HTLA-MRGPRX4 cells; assay type: cell-based; conditions: nateglinide 30 μM, AG-30/5C 10 μM, compound 48/80 30 μg/mL; FLIPR-Tetra; representative traces
Method in brief: as §1

For LL-37, the vaccine adjuvant activity [1] is listed as “safe and effective vaccine adjuvant in mice”, the “activation of human MC via MRGPRX2 (literature)” value (MRGPRX2 (human MC)) is listed as “activate human MC” and the “receptor phosphorylation, desensitization and internalization” value (MRGPRX2) is listed as “resistant to phosphorylation, desensitization and internalization”.
For “human β-defensin 3: host defense peptide (GIINTLQKYYCRVRGGRCAVLSCLPKEEQIGKCSTRGRKCCRRKK; ends and bridges not checked; cysteine pairing not given here; UniProt P81534 23-67, looked up)”, the “effect of PTx on MC degranulation and Ca2+ mobilization (literature)” value (MRGPRX2 (human MC)) is given as “inhibits MC degranulation in response to host defense peptide, human β-defensin 3 without affecting Ca^2+ mobilization”.
For Oc1ccc(/C=C/c2cc(O)cc(O)c2)cc1 [resveratrol], the “effect on AG-30/5C Tango response” value ([2]; AG-30/5C 10 μM overnight) was “no effect on Tango”, the “inhibition of compound 48/80-induced β-arrestin gene expression (Tango)” value ([2]; compound 48/80 3.0, 10 and 20 μg/mL overnight) was “significant (p≤ 0.01 and p≤ 0.001) inhibition” and the “inhibition of Icatibant-induced degranulation, RBL-MRGPRX2” value ([3]; resveratrol 100 μM, 5 min, Icatibant 20 μg/mL, 30 min) was “significant (p≤ 0.05 and p≤ 0.001) inhibition”. For the same compound, the “inhibition of compound 48/80- and AG-30/5C-induced degranulation, RBL-MRGPRX2” value ([3]; resveratrol 100 μM, 5 min, compound 48/80 1 μg/mL or AG-30/5C 1 μM, 30 min) was “significantly (p ≤0.05, 0.01 and 0.001) reduced degranulation”, the “inhibition of constitutive MRGPRX2-mediated Tango” value ([4]; NIH Clinical Collection library (NCC-1) screen) was “inhibitor of constitutive MRGPRX2-mediated Tango” and the “inhibition of IgE-mediated MC degranulation” value [5] was “activates sirtuin 1 (sirt1) to inhibit IgE-mediated MC degranulation”. For the same compound, the “inhibition of Icatibant-induced degranulation, LAD2” value ([6]; Icatibant 20 μg/mL) was “significant (p≤ 0.05 and p≤ 0.001) inhibition” and the “inhibition of compound 48/80- and AG-30/5C-induced degranulation, LAD2” value ([6]; compound 48/80 1 μg/mL or AG-30/5C 1 μM) was “significantly (p ≤0.05, 0.01 and 0.001) reduced degranulation”.
In the case of Icatibant, the “effect of pertussis toxin on agonist-induced degranulation” value ([3]; RBL-MRGPRX2, PTx 100 ng/mL, 16 h, agonist compound 48/80 1 μg/mL or AG-30/5C 1 μM (p ≤ 0.001), or Icatibant 20 μg/mL) is given as “completely blocked”, the “β-arrestin-mediated gene expression (literature)” value ([4]; HTLA cells expressing MRGPRX2-Tango) is given as “does not activate β-arrestin-mediated gene expression” and the “effect of pertussis toxin on agonist-induced Ca2+ mobilization” value [7] is given as “completely blocked Icatibant-induced degranulation but not Ca^2+ mobilization”. For the same compound, the “peak Ca2+ mobilization, high concentration” value [8] was “induced Ca^2+ mobilization although the peak was much shorter than compound 48/80”, the “MC degranulation via MRGPRX2 (literature)” value (MRGPRX2 (human MC)) was “promotes MC degranulation via MRPGRX2” and the “injection site pseudo-allergic drug reaction” value [9] was “injection site pseudo-allergic drug reaction in nearly every patient”.
For CC(C)[C@H]1CC[C@H](C(=O)N[C@H](Cc2ccccc2)C(=O)O)CC1 [nateglinide], the “β-arrestin-mediated gene expression via MRGPRX4 (Tango), in words” value ([10]; AG-30/5C 10 μM, compound 48/80 30 μg/mL) was “induces β-arrestin-mediated gene expression”, the “increase in β-arrestin-mediated gene expression via MRGPRX4” value [10] was greater than 100 fold and the “Ca2+ mobilization via MRGPRX4” value [11] was “causes an increase in Ca^2+ mobilization”.

From PMC6369923 (Journal of immunology (Baltimore, Md. : 1950), 2019)
